The subject of test [1] is U-87MG ATCC. The test can be described thus: Induction of vacuolization in human U87 cells at 1 uM by microscopic analysis.
For test [2], the system named is U-87 MG. The test can be described thus: Antiproliferative activity against human U87 cells assessed as reduction in cell growth incubated for 4 days by cell-titer glo assay. It is filed as functional, cell-based, U-87MG ATCC. To be noted: 96 h. The gist of the method: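 Cells grown in RPMI1640 with 10% FBS, 2 mM glutamine and penicillin-streptomycin at 37 °C, 5% CO₂. Viability read as ATP by CellTiter-Glo luminescence. IC50 as mean ± SD from triplicate experiments.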

Test [3] concerns the target Vimentin (Homo sapiens) (UniProt P08670). The test can be described thus: Binding affinity to vimentin in human U87 cells at 100 nM incubated for 2 hrs by MALDI-MS/MS analysis. It counts as cell-based. The gist of the method: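 Live U87 cells treated with the alkyne photoaffinity probe at 100 nM (DMSO control), then UV irradiated (315-385 nm, 30 min) through the flask bottom. Lysed in Hepes buffer pH 7.5 and click-reacted with biotin-N₃ (1 mM CuSO₄, 1 mM TCEP). Streptavidin-agarose enrichment, 10% SDS-PAGE separation, then LC-MS/MS identification.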

The test system of test [4] is U-87MG ATCC. The test can be described thus: Induction of vacuolization in human U87 cells at 31.6 nM incubated for 4 days by microscopic analysis. It is filed as functional, cell-based. Particulars: time 4.0 day. The gist of the method:
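Cytoplasmic vacuolization was first screened visually by microscope in U87 cells treated with each compound at 1. Positive compounds were then titrated down to 0.01. Each was scored by its minimal effective concentration: 5 if vacuoles were significant at 10 nM, 4 at 31.6 nM, and so on downward.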

Test [5] has as its system LNCaP. The test can be described thus: Induction of vacuolization in human LNCaP cells at 100 nM by microscopic analysis. It is filed as functional, cell-based.
Test [6] has as its system HCT-15. The test can be described thus: Induction of vacuolization in human HCT-15 cells at 100 nM by microscopic analysis. It is filed as functional, cell-based.
The subject of test [7] is SK-MEL-28. The test can be described thus: Induction of vacuolization in human SK-MEL-28 cells at 100 nM by microscopic analysis. It is filed as functional, cell-based.
For test [8], the system named is OVCAR-3. The test can be described thus: Induction of vacuolization in human OVCAR-3 cells at 100 nM by microscopic analysis. It is filed as functional, cell-based.
For test [9], the system named is HepG2. Nature of the test: Induction of vacuolization in human HepG2 cells at 100 nM by microscopic analysis. It is filed as functional, cell-based.
For test [10], the system named is NCI-H522. Nature of the test: Induction of vacuolization in human NCI-H522 cells at 100 nM by microscopic analysis. It counts as functional, cell-based.
Test [11] relates to U-87MG ATCC. The test can be described thus: Induction of methuosis in human U87 cells assessed as increase in number of cytoplasmic vacuoles at 10 nM measured after 24 hrs by […] staining based microscopic analysis. It is filed as functional, cell-based. The gist of the method: (§1)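 U87 cells were cultured in RPMI1640 with 10% FBS at 37 °C, 5% CO₂, and compound-treated for 24 h across 0.01-10. Cytoplasmic vacuolization was imaged by microscopy, with time-lapse confocal tracking of vesicle movement, vacuole fusion, cell rounding and disintegration. Macropinocytic origin was checked by lucifer yellow uptake and by staining with ER and Golgi markers.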

Test [12] deals with U-87MG ATCC. Nature of the test: Induction of methuosis in human U87 cells assessed as increase in intracellular vacuolization in para nuclear region at 10 nM measured < 2 hrs by microscopic analysis. It counts as functional, cell-based. Particulars: time hrs <2.
The subject of test [13] is U-87MG ATCC. The test can be described thus: Induction of methuosis in human U87 cells assessed as disintegrated cytoplasmic vacuoles at 10 nM measured after 24 hrs by […] staining based microscopic analysis. It is filed as functional, cell-based. The gist of the method: as §1
The test system of test [14] is U-87MG ATCC. Nature of the test: Induction of methuosis in human U87 cells assessed as increase in size of cytoplasmic vacuoles at 10 nM measured after 24 hrs by […] staining based microscopic analysis. It is filed as functional, cell-based. The gist of the method: as §1
The test system of test [15] is U-87MG ATCC. The test can be described thus: Induction of methuosis in human U87 cells assessed as increase in accumulation of small vesicles at 10 nM measured after 24 hrs by […] staining based microscopic analysis. It is filed as functional, cell-based. The gist of the method: as §1
Test [16] has as its system U-87MG ATCC. The test can be described thus: Induction of methuosis in human U87 cells assessed as macropinocytosis by measuring cytoplasmic vacuolization at 10 nM incubated for 24 hrs by […] staining based confocal microscopic analysis. It counts as functional, cell-based. The gist of the method: as §1
The subject of test [17] is U-87MG ATCC. Nature of the test: Induction of methuosis in human U87 cells assessed as rounded cytoplasmic vacuoles at 10 nM measured after 24 hrs by […] staining based microscopic analysis. It is filed as functional, cell-based. The gist of the method:
as §1

The results in this text go back to ChEMBL document CHEMBL4732188, “SARs of a novel series of s-triazine compounds targeting vimentin to induce methuotic phenotype” (Eur J Med Chem, 2021).

Calls of active or inactive are those of the source. No cut-off for these calls is given here.

Sequence of Vimentin (Homo sapiens) (P08670 whole entry): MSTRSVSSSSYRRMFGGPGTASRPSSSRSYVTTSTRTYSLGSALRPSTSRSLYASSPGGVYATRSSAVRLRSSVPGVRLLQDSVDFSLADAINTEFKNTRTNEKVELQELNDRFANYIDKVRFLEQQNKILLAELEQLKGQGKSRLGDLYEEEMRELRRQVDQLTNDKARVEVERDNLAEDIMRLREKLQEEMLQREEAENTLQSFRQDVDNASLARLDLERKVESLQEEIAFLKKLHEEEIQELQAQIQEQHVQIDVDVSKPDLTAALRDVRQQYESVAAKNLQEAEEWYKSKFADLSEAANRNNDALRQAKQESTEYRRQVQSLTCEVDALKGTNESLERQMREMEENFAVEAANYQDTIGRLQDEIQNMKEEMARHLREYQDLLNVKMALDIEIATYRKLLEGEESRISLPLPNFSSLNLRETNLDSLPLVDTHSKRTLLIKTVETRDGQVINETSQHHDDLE

Turning to `O=C(Nc1ccc(Cl)cc1)Nc1ccc(Nc2nc(/C=C/c3cccc([N+](=O)[O-])c3)nc(N3CCCC3)n2)cc1`, the outcome in test [1] was inactive. Besides, the half-maximal inhibitory concentration (IC50) (as a rule, the concentration at which inhibition is half-maximal) in test [2] worked out at 4470 nM.

`O=C(Nc1ccc(Cl)cc1)Nc1cccc(Nc2nc(/C=C/c3cccc([N+](=O)[O-])c3)nc(N3CCOCC3)n2)c1`: the result in test [1] was inactive. Further, the concentration for half-maximal inhibition (IC50) in test [2] is 3660 nM.

Regarding `CN1CCN(C(=O)c2ccc(NC(=O)Nc3ccc(Nc4nc(/C=C/c5ccccc5)nc(N5CCOCC5)n4)cc3)cc2)CC1`, the outcome in test [1] was Active. Also, the concentration for half-maximal inhibition (IC50) in [2] is 230 nM.

For the molecule `CN(C)c1nc(/C=C/c2cccc([N+](=O)[O-])c2)nc(Nc2ccc(NC(=O)Nc3ccc(Cl)cc3)cc2)n1`, the outcome in [1] was inactive. Also, the IC50 in [2] was determined as 5120 nM.

As for `CN1CCN(c2nc(/C=C/c3cccc([N+](=O)[O-])c3)nc(Nc3ccc(NC(=O)Nc4ccc(Cl)cc4)cc3)n2)CC1`, the result in test [1] was inactive. Also, the concentration for half-maximal inhibition (IC50) in test [2] worked out at 1210 nM.

On to `CN(C)CCCNC(=O)c1ccc(NC(=O)Nc2ccc(Nc3nc(/C=C/c4ccccc4)nc(N4CCOCC4)n3)cc2)cc1`, for which, in [1], the result was Active. In test [2], the concentration for half-maximal inhibition (IC50) was found to be 2310 nM.

With `C#CCCC1(CCNC(=O)c2ccc(NC(=O)Nc3ccc(Nc4nc(/C=C/c5ccccc5)nc(N5CCOCC5)n4)cc3)cc2)N=N1`, the result in test [3] and in test [4] was Active.

For the molecule `O=C(Nc1ccc(Cl)cc1)Nc1ccc(Nc2nc(/C=C/c3cccc([N+](=O)[O-])c3)nc(N3CCOCC3)n2)cc1`, the result in test [5], in [1], in test [6], in test [7], in [8] and in test [9] was Active. The result in test [10] was Active. The concentration for half-maximal inhibition (IC50) in [2] is 1710 nM.

For `O=C(Nc1ccc(F)cc1)Nc1ccc(Nc2nc(/C=C/c3cccc(Cl)c3)nc(N3CCOCC3)n2)cc1`, in [1], the outcome was Active. In test [2], the IC50 stood at 1330 nM.

`O=C(Nc1ccc(Nc2nc(/C=C/c3ccc(Cl)cc3)nc(N3CCOCC3)n2)cc1)Nc1cccc(F)c1`: the result in test [1] was Active. In addition, the IC50 in test [2] was found to be 4410 nM.

Turning to `O=C(Nc1ccc(Cl)cc1)Nc1ccc(Nc2nc(/C=C/c3cccc([N+](=O)[O-])c3)nc(N3CC(O)C3)n2)cc1`, the result in [1] was inactive. The 50% inhibitory concentration (IC50) in [2] came to 1320 nM.

As to `O=C(Nc1ccc(F)cc1)Nc1ccc(Nc2nc(/C=C/c3ccc(Cl)cc3)nc(N3CCOCC3)n2)cc1`, in test [1], the outcome was Active. Further, the 50% inhibitory concentration (IC50) in test [2] turned out to be 2500 nM.

As for `O=C(Nc1ccc(Cl)cc1)Nc1cccc(Nc2nc(/C=C/c3cccc(Cl)c3)nc(N3CCOCC3)n2)c1`, in [1], the result was inactive. Also, in test [2], the half-maximal inhibitory concentration (IC50) was found to be 2200 nM.

`CN(C)CCNC(=O)c1ccc(NC(=O)Nc2ccc(Nc3nc(/C=C/c4ccccc4)nc(N4CCOCC4)n3)cc2)cc1`: the outcome in test [1] was Active. The IC50 in test [2] is 2480 nM.

Regarding `O=C(Nc1ccc(F)cc1)Nc1ccc(Nc2nc(/C=C/c3ccccc3)nc(N3CCOCC3)n2)cc1`, the outcome in test [1] was Active. Moreover, the 50% inhibitory concentration (IC50) in test [2] turned out to be 4750 nM.

In the case of `CC1CCN(C(=O)c2ccc(NC(=O)Nc3ccc(Nc4nc(/C=C/c5ccccc5)nc(N5CCOCC5)n4)cc3)cc2)CC1`, in [1], the result was Active. For the same molecule, the IC50 in [2] was determined as 870 nM.

As to `O=C(Nc1ccc(Nc2nc(/C=C/c3ccccc3)nc(N3CCOCC3)n2)cc1)Nc1ccc(C(=O)NCCN2CCCCC2)cc1`, the result in [1] was Active. In addition, the concentration for half-maximal inhibition (IC50) in test [2] is 1110 nM.

On to `O=C(Nc1ccc(Nc2nc(/C=C/c3ccccc3)nc(N3CCOCC3)n2)cc1)Nc1ccc(C(=O)NCCN2CCCC2)cc1`, for which the result in test [1] was Active. Moreover, the IC50 in test [2] is 1430 nM.

In the case of `O=C(Nc1ccc(Cl)cc1)Nc1cccc(Nc2nc(/C=C/c3ccccc3)nc(N3CCOCC3)n2)c1`, the result in test [1] was inactive. In addition, the IC50 in [2] turned out to be 1000 nM.

`O=C(Nc1ccc(Nc2nc(/C=C/c3ccccc3)nc(N3CCOCC3)n2)cc1)Nc1ccc(C(=O)NCCN2CCOCC2)cc1`: the outcome in [1] was Active. In addition, in test [2], the IC50 was determined as 550 nM.

As to `CN(C)C(=O)c1ccc(NC(=O)Nc2ccc(Nc3nc(/C=C/c4ccccc4)nc(N4CCOCC4)n3)cc2)cc1`, the result in [1] was Active. For the same molecule, the IC50 in test [2] is 530 nM.

In the case of `O=C(Nc1ccc(F)cc1)Nc1ccc(Nc2nc(/C=C/c3cccc([N+](=O)[O-])c3)nc(N3CCOCC3)n2)cc1`, in test [1], the outcome was Active. Moreover, the half-inhibitory concentration (IC50) in test [2] was 1110 nM.

For `O=C(Nc1ccc(Cl)cc1)Nc1ccc(Nc2nc(/C=C/c3ccccc3)nc(N3CCOCC3)n2)cc1`, the outcome in test [1], in test [4], in test [11], in test [12], in [13] and in [14] was Active. In addition, the result in [15], in test [16] and in test [17] was Active. Moreover, in [2], the IC50 turned out to be 4790 nM.
